# Legend:
# Rat [1] = assay: concentration in brain after dosing; settings: 6 h; dosed: Fluorotelomer alcohol 8+2; 24 mg/kg; oral; Male; Harlan Sprague Dawley
# Rat [2] = assay: concentration in brain after dosing; settings: 6 h; dosed: Fluorotelomer alcohol 8+2; 24 mg/kg; oral; Male; Harlan Sprague Dawley; remark: listed apart in the source
# Rat [3] = assay: concentration in liver after dosing; settings: 3 h; dosed: Fluorotelomer alcohol 8+2; 24 mg/kg; oral; Male; Harlan Sprague Dawley
# Rat [4] = assay: concentration in liver after dosing; settings: 3 h; dosed: Fluorotelomer alcohol 8+2; 24 mg/kg; oral; Male; Harlan Sprague Dawley; remark: listed apart in the source
# Rat [5] = assay: concentration in plasma after dosing; settings: dosed: Fluorotelomer alcohol 8+2, 40 mg/kg, iv, Female, Harlan Sprague-Dawley
# Rat [6] = assay: concentration in kidney after dosing; settings: 1 h; dosed: Perfluorodecanoic acid; 10 mg/kg; oral; Male; Harlan Sprague Dawley
# Rat [7] = assay: concentration in kidney after dosing; settings: 864 h; dosed: Perfluorodecanoic acid; 10 mg/kg; oral; Male; Harlan Sprague Dawley
# Rat [8] = assay: concentration in plasma after dosing; settings: 4 h; dosed: Bis 2-Chloroethoxy Methane; 20 mg/kg; iv; Male; F344
# Rat [9] = assay: concentration in plasma after dosing; settings: 40 min; dosed: Bis 2-Chloroethoxy Methane; 20 mg/kg; iv; Male; F344
# Rat [10] = assay: concentration in thymus after dosing; settings: 4 h; dosed: Bis 2-Chloroethoxy Methane; 20 mg/kg; iv; Male; F344
# Rat [11] = assay: concentration in heart after dosing; settings: 10 min; dosed: Bis 2-Chloroethoxy Methane; 20 mg/kg; iv; Female; F344
# Rat [12] = assay: concentration in plasma after dosing; settings: 2 h; dosed: Bis 2-Chloroethoxy Methane; 20 mg/kg; iv; Male; F344
# Rat [13] = assay: concentration in heart after dosing; settings: 3 h; dosed: Bis 2-Chloroethoxy Methane; 20 mg/kg; iv; Male; F344
# Rat [14] = assay: concentration in plasma after dosing; settings: 2 min; dosed: dichloroacetic acid; 10 mg/kg; iv; Male; F344
# Rat [15] = assay: concentration in plasma after dosing; settings: dosed: dichloroacetic acid, 100 mg/kg, oral, Male, F344
# Rat [16] = assay: concentration in heart after dosing; settings: 10 min; dosed: Thiodiglycolic Acid; 20 mg/kg; iv; Female; Harlan Sprague Dawley
# Rat [17] = assay: concentration in plasma after dosing; settings: 2 h; dosed: Thiodiglycolic Acid; 20 mg/kg; iv; Female; Harlan Sprague Dawley
# Rat [18] = assay: concentration in heart after dosing; settings: 4 h; dosed: Thiodiglycolic Acid; 20 mg/kg; iv; Male; Harlan Sprague Dawley
# Rat [19] = assay: concentration in plasma after dosing; settings: 1 h; dosed: Thiodiglycolic Acid; 20 mg/kg; iv; Female; Harlan Sprague Dawley
# Rat [20] = assay: concentration in thymus after dosing; settings: 20 min; dosed: Thiodiglycolic Acid; 20 mg/kg; iv; Female; Harlan Sprague Dawley
# Rat [21] = assay: concentration in plasma after dosing; settings: 40 min; dosed: Thiodiglycolic Acid; 20 mg/kg; iv; Male; Harlan Sprague Dawley
# Rat [22] = assay: concentration in plasma after dosing; settings: 2 h; dosed: Di-n-butyl phthalate; 100 mg/kg; oral; Male; Sprague-Dawley
# Rat [23] = assay: concentration in plasma after dosing; settings: 10 min; dosed: Di-n-butyl phthalate; 50 mg/kg; oral; Male; Sprague-Dawley
# Rat [24] = assay: concentration in plasma after dosing; settings: 5 min; dosed: Di-n-butyl phthalate; 100 mg/kg; oral; Male; Sprague-Dawley
# human [25] = settings: dosed: tetrachloroethylene, 144 ppm, inhalation, duration: 4 hr, male
# Procedure, shortened: (§1)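 Concentration-versus-time or amount-versus-time points were compiled from published in vivo toxicokinetic studies and from two structured collections. The studies were found by PubMed searching, classifier screening and manual review. Points were mostly digitised from plot screenshots with WebPlotDigitizer, otherwise copied from tables, and kept in the reported units. Dose, route, subject details and medium were curated by hand from each paper, and sampling and analytical methods follow each source and were often unreported.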
# rat [26] = assay: concentration in plasma after dosing; negative times count back from the end of exposure; settings: dosed: trichloroethylene, inhalation, duration: 4 hr, female, F344
# human [27] = assay: amount in urine after dosing (mg cumulative excretion); settings: dosed: trichloroethylene, inhalation, duration: 8 hr
# Procedure, shortened: as §1
smiles,measurement,setting,value
OCCC(F)(F)C(F)(F)C(F)(F)C(F)(F)C(F)(F)C(F)(F)C(F)(F)C(F)(F)F [Fluorotelomer alcohol 8+2],concentration in brain,Rat [1],544 ng/g
same,concentration in brain,Rat [2],323 ng/g
same,concentration in liver,Rat [3],2220 ng/g
same,concentration in liver,Rat [4],3080 ng/g
same,concentration in plasma,Rat [5]; 0.75 h,4710 ng/mL
same,concentration in plasma,Rat [5]; 12 h,55.5 ng/mL
O=C(O)C(F)(F)C(F)(F)C(F)(F)C(F)(F)C(F)(F)C(F)(F)C(F)(F)C(F)(F)C(F)(F)F [Perfluorodecanoic acid],concentration in kidney,Rat [6],10800 ng/g
same,concentration in kidney,Rat [7],10600 ng/g
ClCCOCOCCCl [Bis 2-Chloroethoxy Methane],concentration in plasma,Rat [8],83.3 ng/mL
same,concentration in plasma,Rat [9],1590 ng/mL
same,concentration in thymus,Rat [10],72.9 ng/g
same,concentration in heart,Rat [11],12100 ng/g
same,concentration in plasma,Rat [12],99.4 ng/mL
same,concentration in heart,Rat [13],179 ng/g
O=C(O)C(Cl)Cl [dichloroacetic acid],concentration in plasma,Rat [14],22900 ng/mL
same,concentration in plasma,Rat [15]; 2 min,2970 ng/mL
same,concentration in plasma,Rat [15]; 1.25 h,54200 ng/mL
O=C(O)CSCC(=O)O [Thiodiglycolic Acid],concentration in heart,Rat [16],8770 ng/g
same,concentration in plasma,Rat [17],1400 ng/mL
same,concentration in heart,Rat [18],989 ng/g
same,concentration in plasma,Rat [19],2900 ng/mL
same,concentration in thymus,Rat [20],5770 ng/g
same,concentration in plasma,Rat [21],2000 ng/mL
CCCCOC(=O)c1ccccc1C(=O)O [Mono-n-butyl phthalate],concentration in plasma,Rat [22],1290 ng/mL
same,concentration in plasma,Rat [23],8110 ng/mL
same,concentration in plasma,Rat [24],3830 ng/mL
O=C(O)C(Cl)(Cl)Cl [trichloroacetic acid],amount in urine after dosing,human [25]; 22 h,6.91 mg
same,amount in urine after dosing,human [25]; 46 h,2.33 mg
same,amount in urine after dosing,human [25]; 70 h,2.17 mg
same,concentration in plasma,"rat [26]; 30 s, 600 ppm",21100 ng/mL
same,concentration in plasma,"rat [26]; 241 s, 600.4 ppm",15900 ng/mL
same,concentration in plasma,"rat [26]; 0.2413 h, 600.4 ppm",25200 ng/mL
same,concentration in plasma,"rat [26]; 0.5005 h, 600.4 ppm",28200 ng/mL
same,concentration in plasma,"rat [26]; 0.963 h, 600 ppm",24500 ng/mL
same,concentration in plasma,"rat [26]; 2.113 h, 600 ppm",33800 ng/mL
same,concentration in plasma,"rat [26]; 4.901 h, 600.4 ppm",36600 ng/mL
same,concentration in plasma,"rat [26]; 5.077 h, 600 ppm",46200 ng/mL
same,concentration in plasma,"rat [26]; 20.89 h, 600.4 ppm",8380 ng/mL
same,concentration in plasma,"rat [26]; 21.02 h, 600 ppm",25300 ng/mL
same,concentration in plasma,"rat [26]; 28.48 h, 600.4 ppm",3970 ng/mL
same,concentration in plasma,"rat [26]; 29.96 h, 600 ppm",14100 ng/mL
same,concentration in plasma,"rat [26]; 44.93 h, 600.4 ppm",1220 ng/mL
same,concentration in plasma,"rat [26]; 45.37 h, 600 ppm",8190 ng/mL
same,concentration in plasma,"rat [26]; -0.5889 h, 600.4 ppm, during exposure",15300 ng/mL
same,concentration in plasma,"rat [26]; -3.292 h, 600.4 ppm, during exposure",1380 ng/mL
same,concentration in plasma,"rat [26]; -3.75 h, 600 ppm, during exposure",5790 ng/mL
same,amount in urine,"human [27]; 7.504 h, 97 ppm",6.26
same,amount in urine,"human [27]; 7.706 h, 97 ppm",3.69
same,amount in urine,"human [27]; 10.24 h, 54 ppm",5.68
same,amount in urine,"human [27]; 11.01 h, 54 ppm",9.23
same,amount in urine,"human [27]; 23.46 h, 97 ppm",32.7
same,amount in urine,"human [27]; 23.84 h, 97 ppm",36.5
same,amount in urine,"human [27]; 24.26 h, 54 ppm",25.8
same,amount in urine,"human [27]; 24.54 h, 54 ppm",30.2
same,amount in urine,"human [27]; 47.49 h, 97 ppm",113
same,amount in urine,"human [27]; 47.71 h, 97 ppm",101
same,amount in urine,"human [27]; 48.03 h, 54 ppm",88.6
same,amount in urine,"human [27]; 48.27 h, 54 ppm",72
same,amount in urine,"human [27]; 70.31 h, 97 ppm",166
same,amount in urine,"human [27]; 70.67 h, 97 ppm",141
same,amount in urine,"human [27]; 71.68 h, 54 ppm",124
same,amount in urine,"human [27]; 71.91 h, 54 ppm",110
same,amount in urine,"human [27]; 95.13 h, 97 ppm",201
same,amount in urine,"human [27]; 95.58 h, 54 ppm",177
same,amount in urine,"human [27]; 95.7 h, 97 ppm",168
same,amount in urine,"human [27]; 96.05 h, 54 ppm",145
same,amount in urine,"human [27]; 119.2 h, 97 ppm",224
same,amount in urine,"human [27]; 119.67 h, 97 ppm",190
same,amount in urine,"human [27]; 119.76 h, 54 ppm",194
same,amount in urine,"human [27]; 119.83 h, 54 ppm",164
same,amount in urine,"human [27]; 142.97 h, 97 ppm",249
same,amount in urine,"human [27]; 143.27 h, 97 ppm",206
same,amount in urine,"human [27]; 143.82 h, 54 ppm",178
same,amount in urine,"human [27]; 143.83 h, 54 ppm",217
same,amount in urine,"human [27]; 167.26 h, 97 ppm",260
same,amount in urine,"human [27]; 167.56 h, 97 ppm",217
same,amount in urine,"human [27]; 167.82 h, 54 ppm",232
same,amount in urine,"human [27]; 168.41 h, 54 ppm",188
same,amount in urine,"human [27]; 191.33 h, 54 ppm",199
same,amount in urine,"human [27]; 191.56 h, 97 ppm",269
same,amount in urine,"human [27]; 191.61 h, 54 ppm",245
same,amount in urine,"human [27]; 191.66 h, 97 ppm",224
